Assays:
[1] = Inhibition of Trypanosoma brucei brucei LAPT1 assessed as [3H]-pentamidine uptake after 120 secs by scintillation counting
How it was run: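 LAPT1 transport: late-log trypanosomes from HMI-9/10% FBS culture washed into pH 7.3 HEPES-bicarbonate-glucose buffer; 1 μM final [³H]-pentamidine uptake over 120 s with competitor. Uptake terminated with 2 mM ice-cold pentamidine and oil centrifugation; counted by scintillation, Ki from sigmoid curves; triplicate, at least three separate occasions.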

[2] = Cytotoxicity against human HEK cells after 3 days by alamar blue assay; type: cell-based, HEK293; settings: Homo sapiens, HEK293, 72 h
How it was run: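 Human embryonic kidney cells tested by resazurin (Alamar blue) assay: 48 h with compound, then 24 h more after dye addition, single reading; EC₅₀ derived.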

[3] = tested on: Trypanosoma brucei brucei; experiment: Antitrypanosomal activity against diminazene-, pentamidine-, and melaminophenyl arsenical-resistant HAPT1-deficient Trypanosoma brucei brucei B48 after 3 days by alamar blue assay; type: functional, organism-based
How it was run: (§1)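 Bloodstream-form T. b. brucei (wild-type s427; TbAT1-KO, made from s427 by TbAT1 deletion; B48, selected from TbAT1-KO in vitro on pentamidine, lacking functional HAPT1). Cells were exposed to compound for 48 h, then resazurin (Alamar blue) was added for a further 24 h. A single fluorescence reading gave EC50.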

[4] = tested on: Trypanosoma brucei brucei; experiment: Resistance factor, ratio of EC50 for diminazene aceturate-resistant TbAT1 gene-deficient Trypanosoma brucei brucei AT1-KO to EC50 for wild type Trypanosoma brucei brucei Lister 427; type: functional
How it was run: (§2)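 Resistance factor is the EC50 in the resistant line (TbAT1-KO or B48) divided by the EC50 in wild-type s427. […] Resistant and wild-type EC50s were compared by Student t-test.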

[5] = tested on: Trypanosoma brucei brucei; experiment: Antitrypanosomal activity against diminazene aceturate-resistant TbAT1 gene-deficient Trypanosoma brucei brucei AT1-KO after 3 days by alamar blue assay; type: functional, organism-based; how it was run: as §1
[6] = tested on: Trypanosoma brucei brucei; experiment: Antitrypanosomal activity against wild type Trypanosoma brucei brucei Lister 427 after 3 days by alamar blue assay; type: functional, organism-based; how it was run: as §1
[7] = Selectivity index, ratio of EC50 for rat L6 cells to EC50 for Trypanosoma brucei rhodesiense STIB900; type: toxicity, cell-based; settings: for selectivity ratio: L6 cells, read-out: Ratio EC50
How it was run: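 Ratio of EC₅₀ in L6 cells to EC₅₀ against T. b. rhodesiense STIB900, both from Alamar blue assays.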

[8] = tested on: Trypanosoma brucei rhodesiense; experiment: Antitrypanosomal activity against Trypanosoma brucei rhodesiense STIB900 infected in rat L6 cells after 72 hrs by alamar blue assay; type: functional, organism-based
[9] = tested on: Trypanosoma brucei brucei; experiment: Resistance factor, ratio of EC50 for diminazene-, pentamidine-, and melaminophenyl arsenical-resistant HAPT1-deficient Trypanosoma brucei brucei B48 to EC50 for wild type Trypanosoma brucei brucei Lister 427; type: functional; how it was run: as §2
L6 = experiment: Cytotoxicity against rat L6 cells after 72 hrs by alamar blue assay; type: cell-based
[10] = Selectivity index, ratio of EC50 for human HEK cells to EC50 for wild type Trypanosoma brucei brucei Lister 427; type: toxicity, cell-based, HEK293; settings: for selectivity ratio: HEK cells, read-out: Ratio EC50
How it was run: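 Ratio of EC₅₀ in HEK cells to EC₅₀ in wild-type T. b. brucei s427, both from resazurin assays.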

[11] = Trypanosoma brucei, AT1-KO, 72 h
[12] = Trypanosoma brucei, Lister 427, 72 h
[13] = Trypanosoma brucei, STIB900, 72 h

SMILES	Ki [1] [nM]	EC50 [2] [nM]	EC50 ([3]; Trypanosoma brucei, B48, 72 h) [nM]	Ratio EC50 [4]	EC50 [5, 11] [nM]	EC50 [6, 12] [nM]	selectivity ratio [7]	EC50 [8, 13] [nM]	Ratio EC50 [9]	EC50 (L6; Rattus norvegicus, L6, 72 h) [nM]	selectivity ratio [10]	EC50 [3] [nM]	EC50 [5] [nM]	EC50 [6] [nM]	Ratio EC50 ([7]; l6)	EC50 [8] [nM]	EC50 (L6; l6) [nM]	Ratio EC50 ([10]; hek293)
O=C(c1ccc(C[P+](c2ccccc2)(c2ccccc2)C2CCCCC2)cc1)c1ccc(C[P+](c2ccccc2)(c2ccccc2)C2CCCCC2)cc1.[Br-].[Br-]	19000	> 300000	330	1.4	410	300	155	430	1.1	65800	> 1000							
CCCCCC[P+](CCCCCC)(CCCCCC)Cc1ccc(C(=O)c2ccc(C[P+](CCCCCC)(CCCCCC)CCCCCC)cc2)cc1.[Br-].[Br-]	25000	16600	35	1.2	47	38	10	112	0.9	1110	438							
O=C(c1ccc(C[P+](c2ccccc2)(c2ccccc2)c2ccccc2)cc1)c1ccc(C[P+](c2ccccc2)(c2ccccc2)c2ccccc2)cc1.[Br-].[Br-]	49000	> 300000	380	1.5	360	240	282	260	1.6	73300	> 1250							
Cc1ccc([P+](Cc2ccc(Cc3ccc(C[P+](c4ccccc4)(c4ccccc4)c4ccc(C)cc4)cc3)cc2)(c2ccccc2)c2ccccc2)cc1.[Br-].[Br-]	20000	> 300000	180	0.8	190	240	22	200	0.7	4470	> 1250							
Cc1ccc(C[P+](c2ccccc2)(c2ccccc2)c2ccccc2)cc1.[Br-]	25000			0.8					0.5			22	33	43	35.5	364	12900	> 7000
Cc1ccc([P+](Cc2ccc(C(=O)c3ccc(C[P+](c4ccccc4)(c4ccccc4)c4ccc(C)cc4)cc3)cc2)(c2ccccc2)c2ccccc2)cc1.[Br-].[Br-]		261000	183	1	182	180	62	260	1	16300	1450							
Cc1ccccc1[P+](Cc1ccc(C(=O)c2ccc(C[P+](c3ccccc3)(c3ccccc3)c3ccccc3C)cc2)cc1)(c1ccccc1)c1ccccc1.[Br-].[Br-]		214000	220	1.2	240	200	88	160	1.1	14000	1100							
CC(C)C[P+](Cc1ccc(Cc2ccc(C[P+](CC(C)C)(CC(C)C)CC(C)C)cc2)cc1)(CC(C)C)CC(C)C.[Br-].[Br-]		> 300000	880	1.3	880	700	141	326	1.3	45900	> 429							
CCCCCC[P+](CCCCCC)(CCCCCC)Cc1ccc(C(=O)c2ccccc2)cc1.[Br-]		13400	22	0.7	8	11	15	103	1.9	1610	1200							
Cc1ccc([P+](Cc2ccc(S(=O)(=O)c3ccc(C[P+](c4ccc(C)cc4)(c4ccc(C)cc4)c4ccc(C)cc4)cc3)cc2)(c2ccc(C)cc2)c2ccc(C)cc2)cc1.[Br-].[Br-]		> 300000	270	1.1	253	230	127	173	1.2	22000	> 1300							
CCCCCCCC[P+](CCCCCCCC)(CCCCCCCC)Cc1ccc(C(=O)c2ccc(C[P+](CCCCCCCC)(CCCCCCCC)CCCCCCCC)cc2)cc1.[Br-].[Br-]		27000	45	1.4	61	42	5	220	1.1	1000	639							
O=C(c1ccc(C[P+](c2ccccc2)(C2CCCCC2)C2CCCCC2)cc1)c1ccc(C[P+](c2ccccc2)(C2CCCCC2)C2CCCCC2)cc1.[Br-].[Br-]		> 300000	290	1.1	260	240	72	320	1.2	22900	> 1270							
O=C(c1ccc(C[P+](c2ccccc2)(c2ccccc2)c2ccccn2)cc1)c1ccc(C[P+](c2ccccc2)(c2ccccc2)c2ccccn2)cc1.[Br-].[Br-]		> 300000	1330	2	1430	700	24	607	1.9	14600	> 400							
Cc1ccc([P+](Cc2ccc(Oc3ccc(C[P+](c4ccccc4)(c4ccccc4)c4ccc(C)cc4)cc3)cc2)(c2ccccc2)c2ccccc2)cc1.[Br-].[Br-]		240000	64	0.9	77	82	23	142	0.8	3340	2930							
COc1ccccc1[P+](Cc1ccc(Cc2ccc(C[P+](c3ccccc3OC)(c3ccccc3OC)c3ccccc3OC)cc2)cc1)(c1ccccc1OC)c1ccccc1OC.[Br-].[Br-]		204000	66	0.9	74	80	5	209	0.8	1080	2560							
Cc1cccc([P+](Cc2ccc(Oc3ccc(C[P+](c4cccc(C)c4)(c4cccc(C)c4)c4cccc(C)c4)cc3)cc2)(c2cccc(C)c2)c2cccc(C)c2)c1.[Br-].[Br-]		45400	88	0.7	43	57	1.9	488	1.5	942	792							
Cc1ccc([P+](CCc2ccc(CCCc3ccc(CC[P+](c4ccc(C)cc4)(c4ccc(C)cc4)c4ccc(C)cc4)cc3)cc2)(c2ccc(C)cc2)c2ccc(C)cc2)cc1.[Cl-].[Cl-]		5600	48	0.6	43	77	8.8	73	0.6	645	73							
C[P+](C)(Cc1ccc(CCCc2ccc(C[P+](C)(C)c3ccccc3)cc2)cc1)c1ccccc1.[Br-].[Br-]		> 300000	1090	1.1	1370	1270	49	1220	0.9	59500	> 230							
[Br-].[Br-].c1ccc2c([P+](Cc3ccc(Oc4ccc(C[P+](c5cccc6ccccc56)(c5cccc6ccccc56)c5cccc6ccccc56)cc4)cc3)(c3cccc4ccccc34)c3cccc4ccccc34)cccc2c1		114000	128	0.9	140	160	9	384	0.8	3450	722							
